Measured values as given in PubChem BioAssay.
Inconclusive results are not listed.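 The calls were made as follows, unless noted: active = growth inhibition above 25% in both replicates, a cutoff set 3 SD above the mean; inconclusive = above 25% in only one replicate; inactive = the rest.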

What was measured:
[1] = OD615 S. cerevisiae growth inhibition, permissive medium, pilot counter-assay, permissive growth control for S. cerevisiae lifespan shortening project (AID 705); conditions: OD615, 24 h, at 10 µM, stronger effect = higher value
Outline: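 Timing: 24 h exposure, 30 °C / Material: Saccharomyces cerevisiae strain carrying genetically modified DeaD replicative-lifespan system / Signal: OD at 615 nm / Compound: 10 µM single dose, 0.25% DMSO / Medium: SC raffinose/galactose permissive medium / Evaluation: reduction in yeast growth (OD615)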

[2] = Restrictive medium S. cerevisiae growth inhibition, OD615, pilot screen of yeast lifespan reduction project, restrictive growth control (AID 706;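 active = growth inhibition above a set limit, 3 SD over mean compound inhibition, in both replicates, cut at about 43% in these data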;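 also: modified DeaD lifespan yeast strain shifted to restrictive glucose medium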); conditions: OD615, 48 h, at 10 µM, stronger effect = higher value
Outline: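 System: Engineered S. cerevisiae DeaD strain | Detection: OD615 | Buffer or medium: CSMM-D glucose medium | Doses: 10 µM compound, 0.25% DMSO | Timing: 4 h pre-growth plus 48 h compound exposure, 30 °C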

[3] = viability gain of MRP-1-high H69AR cells under doxorubicin, pilot screen, MRP-1 activator project, CellTiter-Glo, duplicate (AID 807;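 active = viability increase at or above a cutoff of the median across tested compounds plus 3 SD, cut at about 8.5% in these data, passing the limit was not always enough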;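 also: compound pretreatment 18-22 h then 72 h combined with doxorubicin; 0% = doxorubicin alone and 100% = vehicle without doxorubicin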); conditions: H69AR viability with doxorubicin, CellTiter-Glo luminescence; at 10 µM; stronger effect = higher value
[4] = growth suppression of beta-catenin knockout HCT116, pilot screen, human colon tumor cells (AID 823;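 active = cell viability at or below a set limit in both duplicate runs, the limit being the all-compound median minus 4 SD, cut at about 23% in these data, passing the limit was not always enough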;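 also: 0% = wells killed by 20 µM Hyamine and 100% = untreated DMSO cell wells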); conditions: CellTiter-Glo, 60 h, at 10 µM, stronger effect = lower value
[5] = growth suppression of PTEN-deleted HCT116, pilot screen, cell-based, HCT116 clonal line, CellTiter-Glo (AID 824;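 active = viability at or below 27.92% in each of two runs, the all-compound median minus 4 SD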;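 also: 0% = 20 µM Hyamine control and 100% = vehicle cell control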); conditions: 60 h, at 10 µM, stronger effect = lower value
[6] = inhibitors of the yeast RAM network, pilot screen, dse1pr::URA3 reporter, 5-FOA selection (AID 869;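 active = inhibition over a set limit, the all-compound mean plus 3 SD, in both replicate runs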;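 also: 0% = DMSO wells with no growth and 100% = 10 µM 1-NA-PP1 with full growth; RAM network block rescues cells from 5-FOA so hits raise OD615 growth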); conditions: S. cerevisiae dse1pr::URA3 5-FOA growth, OD615, 2 d; at 10 µM; stronger effect = higher value; strain carries analog-sensitive mutant Cbk1 kinase
[7] = RAM signaling pathway blockade in yeast – S. cerevisiae, Pdr1DBD-CYC8 efflux-inhibited sensitized strain, primary screen (AID 1298;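 active = RAM network inhibition above 8.4% in each of two replicates, 3 SD over the compound average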;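 also: 0% = DMSO untreated cells without growth and 100% = 10 µM 1-NA-PP1 full growth; higher means more yeast growth rescued from 5-FOA killing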); conditions: S. cerevisiae cbk1-as DSE1-URA3 strain, 5-FOA growth OD615, 2 d; at 50 µM; stronger effect = higher value

CCOC(=O)c1sc(NC(=O)c2ccco2)nc1C
inactive: growth inhibition [1] -9.56% | growth inhibition [2] -2.94% | viability increase [3] -1.31% | viability [4] 94.5% | viability [5] 91.8% | inhibition [6] 1.66% | RAM network inhibition [7] 3.98%

Cc1nc(N2CCN(C(=O)c3ccco3)CC2)c2c3c(sc2n1)CCC3
inactive: growth inhibition [1] -10.5% | growth inhibition [2] 5.55% | viability increase [3] -1.12% | viability [4] 79.8% | viability [5] 83% | inhibition [6] 1.16% | RAM network inhibition [7] 5%

O=c1oc2ccccc2n1Cc1ccccc1Cl
inactive: growth inhibition [1] -1.38% | growth inhibition [2] 8.91% | viability increase [3] -0.37% | viability [4] 97.1% | viability [5] 99.5% | inhibition [6] 1.56% | RAM network inhibition [7] 0.31%

NS(=O)(=O)c1ccc(CNC(=O)NC2(c3ccccc3)CC2)cc1
inactive: growth inhibition [1] -14.6% | growth inhibition [2] -6.6% | viability increase [3] -2.9% | viability [4] 102% | viability [5] 87.2% | inhibition [6] 1.08% | RAM network inhibition [7] 3.05%

COc1ccccc1C(=O)Nc1nnc(-c2ccc(Cl)cc2)o1
inactive: growth inhibition [1] -2.96% | growth inhibition [2] 1.53% | viability increase [3] -1.3% | viability [4] 103% | viability [5] 98.1% | inhibition [6] 0.395% | RAM network inhibition [7] -0.25%

CCOC(=O)CNC(=O)c1cn(CC(C)C)c(=O)c2cc(OC)c(OC)cc12
inactive: growth inhibition [1] -5.46% | growth inhibition [2] -6.08% | viability increase [3] -1.77% | viability [4] 105% | viability [5] 101% | inhibition [6] -0.375% | RAM network inhibition [7] 4.17%

CCSCCOC(=O)C1=C(C)NC(=O)NC1c1ccccc1 (stereo not drawn)
inactive: growth inhibition [1] -4.77% | growth inhibition [2] -1.22% | viability increase [3] 0.68% | viability [4] 105% | viability [5] 98.1% | inhibition [6] 1.47% | RAM network inhibition [7] 0.3%

Cc1cc(N2CCOCC2)nc(SCC(=O)c2ccccc2)n1
inactive: growth inhibition [1] -16.5% | growth inhibition [2] -4.63% | viability increase [3] -1.98% | viability [4] 99% | viability [5] 91.7% | inhibition [6] 2.53% | RAM network inhibition [7] 2.06%

CCCC(=O)c1c(NC)cc(C)oc1=O
inactive: growth inhibition [1] -7.03% | growth inhibition [2] 4.71% | viability increase [3] -0.53% | viability [4] 97.2% | viability [5] 92.2% | inhibition [6] 0.62% | RAM network inhibition [7] 3.99%

CC1CCN(c2nc(-c3ccncc3)nc3ccccc23)CC1
inactive: growth inhibition [1] 6.84% | growth inhibition [2] -2.73% | viability increase [3] -5.28% | viability [4] 40.4% | viability [5] 58.7% | inhibition [6] 0.745% | RAM network inhibition [7] 5.56%

CCOC(=O)CN1c2ccccc2NC(=O)CC1C (stereo not drawn)
inactive: growth inhibition [1] -5.11% | growth inhibition [2] -4.52% | viability increase [3] -4.06% | viability [4] 101% | viability [5] 98.9% | inhibition [6] 0.895% | RAM network inhibition [7] -0.43%

Nc1cc(=O)[nH]c(SCc2nc3ccccc3n2Cc2ccccc2)n1
inactive: growth inhibition [1] -2.77% | growth inhibition [2] 17% | viability increase [3] -0.14% | viability [4] 90.4% | viability [5] 89% | inhibition [6] 0.71% | RAM network inhibition [7] 6.17%

CCN1CCN(C(=O)CSCc2nc(-c3ccc(OC)c(OC)c3)oc2C)CC1
inactive: growth inhibition [1] -3.83% | growth inhibition [2] -7.22% | viability increase [3] -1.52% | viability [4] 101% | viability [5] 101% | inhibition [6] 0.475% | RAM network inhibition [7] 1.3%

Cc1ccc(-c2noc(CN(C(=O)c3cccc(Br)c3)C(C)C)n2)cc1
inactive: growth inhibition [1] 0.485% | growth inhibition [2] -2.63% | viability increase [3] 1.98% | viability [4] 92.5% | viability [5] 85.3% | inhibition [6] 2.58% | RAM network inhibition [7] 10%

CCCCNC(=O)c1ccc2nc(-c3ccco3)c(-c3ccco3)nc2c1
inactive: growth inhibition [1] -4.73% | growth inhibition [2] -6.49% | viability increase [3] -1.69% | viability [4] 104% | viability [5] 97.5% | inhibition [6] 1.85% | RAM network inhibition [7] 1.63%

CCOC(=O)C1CCN(CC(O)COc2ccc(C(C)(C)CC)cc2)CC1 (stereo not drawn)
inactive: growth inhibition [1] -14% | growth inhibition [2] -10.4% | viability increase [3] -4.71% | viability [4] 65.6% | viability [5] 73.5% | inhibition [6] -0.58% | RAM network inhibition [7] 0.78%

Clc1ccc(C=NC23CN4CN(CN(C4)C2)C3)cc1
inactive: growth inhibition [1] 8.77% | growth inhibition [2] 6.34% | viability increase [3] -1.39% | viability [4] 102% | viability [5] 90.3% | inhibition [6] 1.11% | RAM network inhibition [7] 0.19%

CCC1Oc2ccc(C)cc2N(CC(=O)N2CCN(c3ccc(F)cc3)CC2)C1=O (stereo not drawn)
inactive: growth inhibition [1] 5.46% | growth inhibition [2] 11.1% | viability increase [3] -3.35% | viability [4] 90% | viability [5] 83.5% | inhibition [6] -0.495% | RAM network inhibition [7] -0.06%

Cc1cccc(Cn2c(CN3CCN(Cc4ccccc4)CC3)nc3c2c(=O)[nH]c(=O)n3C)c1
inactive: growth inhibition [1] -14.3% | growth inhibition [2] -14.1% | viability increase [3] -3.25% | viability [4] 50.4% | viability [5] 48.6% | inhibition [6] 2.25% | RAM network inhibition [7] 1.88%

CC1(C)CC(n2c(NCCO)nc3c(c2=O)C2(CCCC2)Cc2ccccc2-3)CCO1 (stereo not drawn)
inactive: growth inhibition [1] 11.7% | growth inhibition [2] 2.4% | viability increase [3] -6.73% | viability [4] 96.2% | viability [5] 93.4% | inhibition [6] 0.65% | RAM network inhibition [7] 7.43%

O=C(Nc1ccc(Oc2ccc(NC(=O)C3CCCO3)cc2)cc1)C1CCCO1 (stereo not drawn)
inactive: growth inhibition [1] -2.75% | growth inhibition [2] -11% | viability increase [3] -5.07% | viability [4] 85.7% | viability [5] 96.7% | inhibition [6] 3.62% | RAM network inhibition [7] -0.11%

COc1ccc(-n2c(=O)c3ccccc3n(CC(=O)NC3CCCC3)c2=O)c(OC)c1
inactive: growth inhibition [1] -4.38% | growth inhibition [2] -22% | viability increase [3] -0.98% | viability [4] 98.2% | viability [5] 96.2% | inhibition [6] 2.04% | RAM network inhibition [7] 3.21%

CCOC(=O)N1CCN(S(=O)(=O)c2cccc3nonc23)CC1
inactive: growth inhibition [1] -9.77% | growth inhibition [2] -27.6% | viability increase [3] -1.56% | viability [4] 90.5% | viability [5] 92.2% | inhibition [6] 1.68% | RAM network inhibition [7] 5.47%

CC1=C(C)C(=O)N(CCC(=O)O)C1=O
inactive: growth inhibition [1] -12.6% | growth inhibition [2] -20.3% | viability increase [3] -1.09% | viability [4] 95.3% | viability [5] 93.8% | inhibition [6] 1.52% | RAM network inhibition [7] 3.32%
